Experimental data as given in ChEMBL document CHEMBL3352487, “Synthesis, antibacterial activity, and biological evaluation of formyl hydroxyamino derivatives as novel potent peptide deformylase inhibitors against drug-resistant bacteria” (Eur J Med Chem, 2014).
In brackets after ≈: the same amount, converted by molar mass.

Columns and labels:
Staphylococcus aureus [1] = assay: Antimicrobial activity against Staphylococcus aureus isolate CL 939 after 24 hrs by broth microdilution method; assay type: functional; conditions: isolate CL 939, 24 h
Procedure, shortened: (§1)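 Broth microdilution following NCCLS M7-A4, using ATCC strains and clinical isolates from a provincial hospital.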

Staphylococcus aureus [2] = assay: Antimicrobial activity against Staphylococcus aureus isolate 929035 after 24 hrs by broth microdilution method; assay type: functional; conditions: isolate 929035, 24 h
Procedure, shortened: (§2)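 Broth microdilution following NCCLS M7-A4; ATCC strains and clinical isolates from a provincial hospital.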

Staphylococcus aureus [3] = assay: Antimicrobial activity against Staphylococcus aureus isolate RN4220 pmz1 after 24 hrs by broth microdilution method; assay type: functional; conditions: isolate RN4220 pmz1, 24 h; procedure, shortened: as §1
Staphylococcus aureus [4] = assay: Antimicrobial activity against Staphylococcus aureus isolate Ealing 23 after 24 hrs by broth microdilution method; assay type: functional; conditions: isolate Ealing 23, 24 h; procedure, shortened: as §1
Staphylococcus aureus [5] = assay: Antimicrobial activity against Staphylococcus aureus isolate OGA833 after 24 hrs by broth microdilution method; assay type: functional; conditions: isolate OGA833, 24 h; procedure, shortened: as §2
Staphylococcus aureus [6] = assay: Antimicrobial activity against Staphylococcus aureus isolate 929003 after 24 hrs by broth microdilution method; assay type: functional; conditions: isolate 929003, 24 h; procedure, shortened: as §2
Staphylococcus aureus [7] = assay: Antimicrobial activity against Staphylococcus aureus isolate Smith ATCC 13709 after 24 hrs by broth microdilution method; assay type: functional; conditions: isolate Smith ATCC 13709, 24 h; procedure, shortened: as §1
Staphylococcus aureus [8] = assay: Antimicrobial activity against Staphylococcus aureus isolate CARTER 37 after 24 hrs by broth microdilution method; assay type: functional; conditions: isolate CARTER 37, 24 h; procedure, shortened: as §1
Staphylococcus aureus [9] = assay: Antimicrobial activity against Staphylococcus aureus isolate RN1024 after 24 hrs by broth microdilution method; assay type: functional; conditions: isolate RN1024, 24 h; procedure, shortened: as §1
Staphylococcus aureus [10] = assay: Antimicrobial activity against Staphylococcus aureus isolate MN 1255 after 24 hrs by broth microdilution method; assay type: functional; conditions: isolate MN 1255, 24 h; procedure, shortened: as §2
Staphylococcus aureus [11] = assay: Antimicrobial activity against Staphylococcus aureus isolate 934335 after 24 hrs by broth microdilution method; assay type: functional; conditions: isolate 934335, 24 h; procedure, shortened: as §2
Staphylococcus aureus [12] = assay: Antimicrobial activity against Staphylococcus aureus isolate RN1030 after 24 hrs by broth microdilution method; assay type: functional; conditions: isolate RN1030, 24 h; procedure, shortened: as §1
Staphylococcus aureus [13] = assay: Antimicrobial activity against Staphylococcus aureus isolate NEQAS 4026 after 24 hrs by broth microdilution method; assay type: functional; conditions: isolate NEQAS 4026, 24 h; procedure, shortened: as §2
Staphylococcus aureus [14] = assay: Antimicrobial activity against Staphylococcus aureus isolate CL 938 after 24 hrs by broth microdilution method; assay type: functional; conditions: isolate CL 938, 24 h; procedure, shortened: as §2
Staphylococcus aureus [15] = assay: Antimicrobial activity against Staphylococcus aureus isolate RUSSELL after 24 hrs by broth microdilution method; assay type: functional; procedure, shortened: as §1
Staphylococcus aureus [16] = assay: Antimicrobial activity against Staphylococcus aureus isolate NEQAS 4158 after 24 hrs by broth microdilution method; assay type: functional; conditions: isolate NEQAS 4158, 24 h; procedure, shortened: as §2
Staphylococcus aureus [17] = assay: Antimicrobial activity against Staphylococcus aureus isolate F89 after 24 hrs by broth microdilution method; assay type: functional; conditions: isolate F89, 24 h; procedure, shortened: as §2
Staphylococcus aureus [18] = assay: Antimicrobial activity against Staphylococcus aureus isolate Ealing 32 after 24 hrs by broth microdilution method; assay type: functional; conditions: isolate Ealing 32, 24 h; procedure, shortened: as §2
Staphylococcus aureus [19] = assay: Antimicrobial activity against Staphylococcus aureus ATCC 29213 after 24 hrs by broth microdilution method; assay type: functional; conditions: ATCC 29213, 24 h; procedure, shortened: as §2
Staphylococcus aureus [20] = assay: Antimicrobial activity against Staphylococcus aureus isolate 306 after 24 hrs by broth microdilution method; assay type: functional; conditions: isolate 306, 24 h; procedure, shortened: as §2
Staphylococcus aureus [21] = assay: Antimicrobial activity against Staphylococcus aureus isolate MILES HALL after 24 hrs by broth microdilution method; assay type: functional; procedure, shortened: as §1
Staphylococcus aureus [22] = assay: Antimicrobial activity against Staphylococcus aureus isolate 934387 after 24 hrs by broth microdilution method; assay type: functional; conditions: isolate 934387, 24 h; procedure, shortened: as §1
Staphylococcus aureus [23] = assay: Antimicrobial activity against Staphylococcus aureus isolate 934334 after 24 hrs by broth microdilution method; assay type: functional; conditions: isolate 934334, 24 h; procedure, shortened: as §2
Staphylococcus aureus [24] = assay: Antimicrobial activity against Staphylococcus aureus isolate CL 1033 after 24 hrs by broth microdilution method; assay type: functional; conditions: isolate CL 1033, 24 h; procedure, shortened: as §2
Staphylococcus aureus [25] = assay: Antimicrobial activity against Staphylococcus aureus isolate 934324 after 24 hrs by broth microdilution method; assay type: functional; conditions: isolate 934324, 24 h; procedure, shortened: as §2
[26] = Protein binding in CD1 mouse plasma at 2 uM by equilibrium dialysis; assay type: ADME, cell-free; conditions: read-out: PPB (converted)
[27] = Drug recovery in CD1 mouse plasma at 2 uM by equilibrium dialysis; assay type: ADME, cell-free; conditions: read-out: Drug recovery
Procedure, shortened: (§3)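 Pooled CD-1 mouse plasma spiked to 2 µM final, equilibrium dialysis in triplicate against 100 mM PBS pH 7.4, 4 h at 37 °C with rotation; matrix-matched samples acetonitrile-precipitated, LC-MS/MS with internal standards. Unbound = free/total ×100; recovery = (free+total)/pre-dialysis ×100.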

[28] = Fraction unbound in CD1 mouse plasma at 2 uM by equilibrium dialysis; assay type: ADME, cell-free; procedure, shortened: as §3

For `C/C(=C\C(=O)OCCCCCCCCC(=O)O)C[C@@H]1OC[C@H](C[C@@H]2O[C@H]2[C@@H](C)[C@H](C)O)[C@@H](O)[C@H]1O` [MUPIROCIN], the MIC (Staphylococcus aureus [1]) was 0.25 µg/mL (≈ 0.499 µM), the MIC (Staphylococcus aureus [2]) was 0.25 µg/mL (≈ 0.499 µM) and the MIC (Staphylococcus aureus [3]) was > 16 µg/mL. The MIC (Staphylococcus aureus [4]) was > 16 µg/mL, the MIC (Staphylococcus aureus [5]) was > 16 µg/mL and the MIC (Staphylococcus aureus [6]) was 0.25 µg/mL (≈ 0.499 µM). The MIC (Staphylococcus aureus [7]) was 0.06 µg/mL (≈ 0.12 µM), the MIC (Staphylococcus aureus [8]) was > 16 µg/mL and the MIC (Staphylococcus aureus [9]) was 0.25 µg/mL (≈ 0.499 µM). It also gave an MIC (Staphylococcus aureus [10]) of 0.25 µg/mL (≈ 0.499 µM), an MIC (Staphylococcus aureus [11]) of 0.25 µg/mL (≈ 0.499 µM) and an MIC (Staphylococcus aureus [12]) of 0.25 µg/mL (≈ 0.499 µM). The MIC (Staphylococcus aureus [13]) was > 16 µg/mL, the MIC (Staphylococcus aureus [14]) was 0.25 µg/mL (≈ 0.499 µM) and the MIC (Staphylococcus aureus [15]) was 0.25 µg/mL (≈ 0.499 µM). The MIC (Staphylococcus aureus [16]) was 0.25 µg/mL (≈ 0.499 µM), the MIC (Staphylococcus aureus [17]) was > 16 µg/mL and the MIC (Staphylococcus aureus [18]) was > 16 µg/mL. The MIC (Staphylococcus aureus [19]) was 0.25 µg/mL (≈ 0.499 µM), the MIC (Staphylococcus aureus [20]) was > 16 µg/mL and the MIC (Staphylococcus aureus [21]) was > 16 µg/mL. It also gave an MIC (Staphylococcus aureus [22]) of 0.25 µg/mL (≈ 0.499 µM), an MIC (Staphylococcus aureus [23]) of 0.25 µg/mL (≈ 0.499 µM) and an MIC (Staphylococcus aureus [24]) of 0.25 µg/mL (≈ 0.499 µM). It also gave an MIC (Staphylococcus aureus [25]) of 0.25 µg/mL (≈ 0.499 µM).
`CC(=O)CC(c1ccccc1)c1c(O)c2ccccc2oc1=O` (stereo not drawn) [WARFARIN] gave a fraction unbound at 2 µM [26] of 0.059, a recovery at 2 µM [27] of 104% and a fraction unbound at 2 µM [28] of 0.059.
